In paper PMC7134334 (Neuropharmacology, 2016):

How the values were obtained:
[1] = system: WT Kv3.1 channels and VSD chimeras (S1-S4, S1-S3a, S3b-S4); type: cell-based; settings: block calculated at depolarizing potentials of V1/2 +30 mV
Kv3.1 [2] = molecular target: T1, Kv3.1 (Homo sapiens, UniProt P48547); experiment: Patch-clamp current inhibition by gambierol, WT Kv3.1 in Ltk− cells; type: cell-based; settings: read-out: IC50 (concentration that induces 50% current inhibition); WT Kv3.1 expressed in Ltk− cells; mean ± SEM
T1 sequence (P48547 1-511): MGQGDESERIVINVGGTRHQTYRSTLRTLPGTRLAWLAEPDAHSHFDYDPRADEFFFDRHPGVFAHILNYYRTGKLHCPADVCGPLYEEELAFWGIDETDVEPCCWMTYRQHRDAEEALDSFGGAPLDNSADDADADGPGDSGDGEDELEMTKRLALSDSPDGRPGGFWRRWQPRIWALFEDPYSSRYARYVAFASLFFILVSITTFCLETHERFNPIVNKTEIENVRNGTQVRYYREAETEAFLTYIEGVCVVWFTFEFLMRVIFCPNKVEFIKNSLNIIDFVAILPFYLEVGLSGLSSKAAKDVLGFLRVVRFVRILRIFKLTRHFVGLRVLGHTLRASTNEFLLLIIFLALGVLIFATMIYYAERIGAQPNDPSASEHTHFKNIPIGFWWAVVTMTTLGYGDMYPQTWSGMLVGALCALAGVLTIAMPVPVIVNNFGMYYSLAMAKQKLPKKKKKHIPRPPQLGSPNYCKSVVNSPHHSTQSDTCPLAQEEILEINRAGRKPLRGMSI
Procedure, shortened: (§1)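 Ltk− mouse fibroblasts (DMEM, 10% horse serum) transiently PEI-transfected with 15–200 ng cDNA, recorded ~20–28 h later at 20–23 °C. Bath (mM): NaCl 130, KCl 4, CaCl2 1.8, MgCl2 1, HEPES 10, glucose 10, pH 7.35. Pipette: KCl 110, K4BAPTA 5, K2ATP 5, MgCl2 1, HEPES 10, pH 7.2. Fast-perfused, final DMSO ≤0.5%. Fraction of current left at +40 mV Hill-fitted for IC50. Cells with >5 mV voltage error excluded. Mean ± SEM over cells.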

Kv3.1_S1-S4_2.1 = experiment: Patch-clamp current inhibition by gambierol, Kv3.1_S1-S4_2.1 chimera; type: cell-based; settings: read-out: IC50 (concentration that induces 50% current inhibition); Kv3.1_S1-S4_2.1 in Ltk− cells; n = 4
Procedure, shortened: as §1

Kv3.1_S1-S3a_2.1 = experiment: Patch-clamp current inhibition by gambierol, Kv3.1_S1-S3a_2.1 chimera; type: cell-based; settings: read-out: IC50 (concentration that induces 50% current inhibition); Kv3.1_S1-S3a_2.1 in Ltk− cells; n = 3
Procedure, shortened: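 Ltk− mouse fibroblasts (DMEM, 10% horse serum) transiently PEI-transfected with channel cDNA and patch-clamped 20–28 h later at 20–23 °C. Bath (mM): NaCl 130, KCl 4, CaCl2 1.8, MgCl2 1, HEPES 10, glucose 10, pH 7.35; pipette KCl-based with BAPTA, ATP, pH 7.2. Toxin perfused from DMSO stock (final DMSO ≤0.5%). Remaining current at +40 mV Hill-fitted for IC50; mean ± SEM over cells.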

Kv3.1_S3b-S4_2.1 = experiment: Patch-clamp current inhibition by gambierol, Kv3.1_S3b-S4_2.1 chimera; type: cell-based; settings: read-out: IC50 (concentration that induces 50% current inhibition); Kv3.1_S3b-S4_2.1 in Ltk− cells; n = 4
Procedure, shortened: as §1

Kv2.1 V404T_S3b-S4_3.1 = experiment: Patch-clamp current inhibition by gambierol, Kv2.1 V404T_S3b-S4_3.1 chimera; type: cell-based
Procedure, shortened: as §1

Kv3.1 [3] = molecular target: T1, Kv3.1; settings: ref Kopljar et al., 2013; cited from earlier work

| SMILES | differences in IC50 values between WT channels and chimeras [1] [fold] | IC50 (Kv3.1 [2]) [nM] | IC50 (Kv3.1_S1-S4_2.1) [nM] | IC50 (Kv3.1_S1-S3a_2.1) [nM] | IC50 (Kv3.1_S3b-S4_2.1) [nM] | fold difference compared to the Kv2.1 V404T mutant (Kv2.1 V404T_S3b-S4_3.1; Kv2.1 V404T_S3b-S4_3.1 vs previously reported Kv2.1 V404T value) | IC50 (Kv2.1 V404T_S3b-S4_3.1; read-out: IC50 (concentration that induces 50% current inhibition), Kv2.1 V404T_S3b-S4_3.1 in Ltk− cells, n = 3) [nM] | shift of the voltage dependence of activation to more positive potentials (Kv3.1 [3]) |
| --- | --- | --- | --- | --- | --- | --- | --- | --- |
| O=C(NCC1CCCCN1)c1cc(OCC(F)(F)F)ccc1OCC(F)(F)F (centres unmarked) [Flecainide] | < 2 |  |  |  |  |  |  |  |
| C=CC/C=C\C=C/[C@H]1O[C@H]2C[C@H]3O[C@H]4CC[C@H]5O[C@H]6C[C@@]7(C)O[C@@]8(C)[C@@H](O)C[C@H](CCCO)O[C@@H]8C[C@@H]7O[C@@H]6C[C@@H]5O[C@]4(C)C[C@]3(C)O[C@@H]2C=C[C@]1(C)O [gambierol, Gambierol] |  | 1.2 ± 0.2 | 280 ± 40 | 1.9 ± 0.2 | 143 ± 28 | ~ 2 fold | 900 ± 41 | more than +120 mV |
